# Results collected from several papers.
# Each line is one published result; the experiments were not run side by side.
# Target: Vascular endothelial growth factor receptor 2 (KDR, Homo sapiens, UniProt P35968)
SMILES,effect on,mode,technique,tested at,quantity,value
Nc1ncc(-c2nc(N3CCOCC3)nc(N3CCOCC3)n2)c(C(F)F)n1,cell-free assay,,competition with immobilised ligand,10 µM,remaining binding,41%
C#Cc1n[nH]c2c(-c3cn([C@@H](C)c4ccccc4)c(=O)[nH]c3=O)cc(F)cc12,enzyme activity,inhibitor,,0.1 µM,inhibition,5.3%
Cc1nn(C)cc1-c1nc2c(N3CCN(Cc4ccc(Cl)cc4)CC3)c(Cl)cnc2[nH]1,binding,,competition with immobilised ligand,1 µM,remaining binding,12%
C#Cc1n[nH]c2c(-c3cn([C@@H](C)c4ccccn4)c(=O)[nH]c3=O)cc(F)cc12,enzyme activity,inhibitor,,0.1 µM,inhibition,6.6%
COCc1c(-c2cc3cc(C)cc(OC)c3s2)c2c(N)ncnn2c1CN1CCNC(=O)C1,cell-free assay,,competition with immobilised ligand,1 µM,inhibition,81%
Cn1cc(-c2cc(F)cc(N3CCn4c(cc5c4CCCC5)C3=O)c2CO)cc(Nc2ccc(N3CCN(C4COC4)CC3)cn2)c1=O,enzyme activity,inhibitor,,0.1 µM,inhibition,12%
COc1ccc2c(c1)/C(=C/c1cnc[nH]1)C(=O)N2,cell-free assay,,,0.5 µM,remaining signal,78.7%
Cn1cncc1[C@](O)(COc1ccc(C#N)cc1-c1ccc(OC(F)(F)F)cc1)c1ccc(C#N)cc1,cell-free assay,,competition with immobilised ligand,1 µM,remaining binding,96%
COc1ncccc1-c1cnn2ccc(N3CCN(C(=O)OC(C)C)CC3)nc12,binding,,competition with immobilised ligand,1 µM,remaining binding,100%
O=c1[nH]c2ccccc2n1C1CCN(Cc2ccc(-c3[nH]c4cc5ncnc5cc4nc3-c3ccccc3)cc2)CC1,cell-free assay,,,0.5 µM,remaining signal,90.9%
